Common to all, as to assay type: functional
Conditions in all cases: read-out: DIZ

The subject of test [1] is Pseudomonas aeruginosa. Kind of test: Antimicrobial activity against Pseudomonas aeruginosa at 1 mg/ml by well plate method. A digest of the protocol: (§1)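 Agar well-plate diffusion against E. coli, B. subtilis and P. aeruginosa. Test compounds dissolved in DMSO at 1 and 0.5 mg/mL and placed in wells. Streptomycin was the reference drug. Read-out is the zone of inhibition.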

In test [2] the test system is Bacillus subtilis. The experiment in a line: Antimicrobial activity against Bacillus subtilis at 0.5 mg/ml by well plate method. A digest of the protocol: as §1
Test [3] deals with Pseudomonas aeruginosa. Kind of test: Antimicrobial activity against Pseudomonas aeruginosa at 0.5 mg/ml by well plate method. A digest of the protocol:
as §1

Test [4] concerns Escherichia coli. The experiment in a line: Antimicrobial activity against Escherichia coli at 0.5 mg/ml by well plate method. The essentials:
as §1

Test [5] relates to Bacillus subtilis. Kind of test: Antimicrobial activity against Bacillus subtilis at 1 mg/ml by well plate method. The essentials: as §1
Test [6] concerns Escherichia coli. Kind of test: Antimicrobial activity against Escherichia coli at 1 mg/ml by well plate method. A digest of the protocol:
as §1

Test [7] has as its system Aspergillus flavus. Kind of test: Antimicrobial activity against Aspergillus flavus at 1 mg/ml by well plate method. A digest of the protocol:
(§2)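 Fungal well-plate diffusion against Candida albicans, Aspergillus flavus and Chrysosporium keratinophilum. Compounds in DMSO at 1 and 0.5 mg/mL, with fluconazole as the reference drug. Activity scored as the zone of inhibition.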

For test [8], the system named is Chrysosporium keratinophilum. The experiment in a line: Antimicrobial activity against Chrysosporium keratinophilum at 0.5 mg/ml by well plate method. The essentials:
as §2

The test system of test [9] is Candida albicans. Kind of test: Antimicrobial activity against Candida albicans at 1 mg/ml by well plate method. A digest of the protocol: as §2
Test [10] deals with Aspergillus flavus. The experiment in a line: Antimicrobial activity against Aspergillus flavus at 0.5 mg/ml by well plate method. The essentials:
as §2

Test [11] has as its system Candida albicans. Kind of test: Antimicrobial activity against Candida albicans at 0.5 mg/ml by well plate method. The essentials: as §2
The test system of test [12] is Chrysosporium keratinophilum. Kind of test: Antimicrobial activity against Chrysosporium keratinophilum at 1 mg/ml by well plate method. A digest of the protocol: as §2

`COc1ccc(-c2cn3nc(-c4ccc(N5CCN(C)CC5)c([N+](=O)[O-])c4)sc3n2)cc1`: the zone of inhibition at 1000 µg/mL is 5 mm in [1], 5 mm in test [5] and 6 mm in test [6]. The zone of inhibition at 500 µg/mL came to 3 mm in test [2], 3 mm in test [3] and 4 mm in test [4].

As to `COc1ccc(-c2cn3nc(-c4ccc(N(C)C)c([N+](=O)[O-])c4)sc3n2)cc1`, the zone of inhibition at 1000 µg/mL in test [1] was 6 mm; in test [7], 4 mm; in [9], 5 mm; in test [5] it was 3 mm; in test [12], 4 mm; in test [6] it was 4 mm. Moreover, the zone of inhibition at 500 µg/mL in test [2] came to 2 mm; in [3] it was 4 mm; in test [4], 3 mm; in test [8], 2 mm; in test [10], 2 mm; in test [11], 3 mm.

On to `COc1ccc(-c2cn3nc(-c4ccc(NCC5CCCO5)c([N+](=O)[O-])c4)sc3n2)cc1` (stereo not given), for which the zone of inhibition at 1000 µg/mL in test [1] was determined as 13 mm; in test [7], 9 mm; in test [9], 7 mm; in test [5] it was 10 mm; in [12], 8 mm; in test [6] it was 13 mm. The zone of inhibition at 500 µg/mL is 8 mm in [2]; 9 mm in [3]; 10 mm in [4]; 6 mm in test [8]; 6 mm in [10]; 5 mm in test [11].

In the case of `COc1ccc(-c2cn3nc(-c4ccc(NC5CCCCC5)c([N+](=O)[O-])c4)sc3n2)cc1`, the zone of inhibition at 1000 µg/mL in [1] is 9 mm; in test [7], 8 mm; in [9], 9 mm; in test [5], 10 mm; in test [12], 7 mm; in test [6] it was 11 mm. Besides, the zone of inhibition at 500 µg/mL is 7 mm in [2]; 7 mm in test [3]; 9 mm in test [4]; 5 mm in test [8]; 6 mm in [10]; 7 mm in test [11].

As for `COc1ccc(-c2cn3nc(-c4ccc(NCc5ccc(F)cc5F)c([N+](=O)[O-])c4)sc3n2)cc1`, the zone of inhibition at 1000 µg/mL in [1] amounted to 4 mm; in [7], 6 mm; in [9], 5 mm; in [5], 4 mm; in [12], 8 mm; in test [6], 3 mm. The zone of inhibition at 500 µg/mL amounted to 2 mm in test [2]; 2 mm in [3]; 1 mm in test [4]; 6 mm in test [8]; 3 mm in [10]; 3 mm in test [11].

In the case of `COc1ccc(-c2cn3nc(-c4ccc(N5CCCC5)c([N+](=O)[O-])c4)sc3n2)cc1`, the zone of inhibition at 1000 µg/mL in [1] was found to be 6 mm; in test [7], 7 mm; in test [9] it was 7 mm; in [5], 9 mm; in [12], 6 mm; in test [6], 8 mm. Besides, the zone of inhibition at 500 µg/mL in test [2] was found to be 7 mm; in test [3] it was 4 mm; in test [4], 5 mm; in [8] it was 4 mm; in test [10], 5 mm; in [11], 5 mm.

Regarding `CCN(CC)c1ccc(-c2nn3cc(-c4ccc(OC)cc4)nc3s2)cc1[N+](=O)[O-]`, the zone of inhibition at 1000 µg/mL in [1] was 3 mm; in test [7], 5 mm; in test [9], 6 mm; in [5] it was 5 mm; in [12], 5 mm; in [6], 6 mm. Moreover, the zone of inhibition at 500 µg/mL in test [2] came to 3 mm; in test [3] it was 1 mm; in test [4], 4 mm; in [8], 3 mm; in test [10] it was 3 mm; in [11], 5 mm.

With `CCCCNc1ccc(-c2nn3cc(-c4ccc(OC)cc4)nc3s2)cc1[N+](=O)[O-]`, the zone of inhibition at 1000 µg/mL was 7 mm in test [1]; 2 mm in test [7]; 3 mm in test [9]; 6 mm in test [5]; 3 mm in [12]; 5 mm in test [6]. Besides, the zone of inhibition at 500 µg/mL stood at 4 mm in test [2]; 5 mm in [3]; 3 mm in [4]; 1 mm in [8]; 2 mm in test [11].

In the case of `CN1CCN(c2ccc(-c3nnc(NC(=O)C(C)(C)C)s3)cc2[N+](=O)[O-])CC1`, the zone of inhibition at 1000 µg/mL turned out to be 3 mm in test [1]; 3 mm in test [7]; 4 mm in [9]; 4 mm in test [5]; 4 mm in test [12]; 5 mm in test [6]. Moreover, the zone of inhibition at 500 µg/mL is 3 mm in [2]; 2 mm in [3]; 3 mm in [4]; 2 mm in test [8]; 2 mm in test [11].

In the case of `CC(C)(C)C(=O)Nc1nnc(-c2ccc(NC3CCCCC3)c([N+](=O)[O-])c2)s1`, the zone of inhibition at 1000 µg/mL in test [1] came to 9 mm; in test [7], 7 mm; in test [9] it was 9 mm; in test [5], 8 mm; in test [12], 6 mm; in test [6], 10 mm. Moreover, the zone of inhibition at 500 µg/mL was found to be 6 mm in test [2]; 7 mm in test [3]; 8 mm in [4]; 4 mm in [8]; 5 mm in test [10]; 7 mm in test [11].

Take `CC(C)(C)C(=O)Nc1nnc(-c2ccc(NCc3ccc(F)cc3F)c([N+](=O)[O-])c2)s1`: the zone of inhibition at 1000 µg/mL in test [1] worked out at 4 mm; in test [7] it was 6 mm; in [9] it was 5 mm; in [5] it was 4 mm; in test [12], 7 mm; in [6], 5 mm. Further, the zone of inhibition at 500 µg/mL in test [2] was 2 mm; in [3], 2 mm; in test [4], 3 mm; in [8], 5 mm; in test [10], 4 mm; in [11] it was 3 mm.

As for `CC(C)(C)C(=O)Nc1nnc(-c2ccc(N3CCCC3)c([N+](=O)[O-])c2)s1`, the zone of inhibition at 1000 µg/mL came out at 6 mm in [1]; 6 mm in test [7]; 6 mm in test [9]; 3 mm in [5]; 5 mm in test [12]; 5 mm in test [6]. Further, the zone of inhibition at 500 µg/mL is 1 mm in test [2]; 4 mm in test [3]; 3 mm in test [4]; 3 mm in test [8]; 4 mm in test [10]; 5 mm in [11].

With `CC(C)(C)C(=O)Nc1nnc(-c2ccc(Nc3ccc(F)cc3)c([N+](=O)[O-])c2)s1`, the zone of inhibition at 1000 µg/mL was found to be 6 mm in test [1]; 3 mm in test [7]; 4 mm in [9]; 5 mm in [5]; 5 mm in [12]; 7 mm in test [6]. The zone of inhibition at 500 µg/mL was 3 mm in test [2]; 4 mm in [3]; 5 mm in test [4]; 4 mm in test [8]; 2 mm in test [10]; 2 mm in [11].

Turning to `OC(Cn1cncn1)(Cn1cncn1)c1ccc(F)cc1F` [FLUCONAZOLE], the zone of inhibition at 1000 µg/mL in test [7] turned out to be 13 mm; in test [9], 22 mm; in [12] it was 17 mm. The results for the zone of inhibition at 500 µg/mL in test [8], in test [10] and in test [11] were 15 mm, 10 mm and 20 mm, respectively.

Consider `CN[C@@H]1[C@H](O[C@H]2[C@H](O[C@H]3[C@H](O)[C@@H](O)[C@H](N=C(N)N)[C@@H](O)[C@@H]3N=C(N)N)O[C@@H](C)[C@]2(O)C=O)O[C@@H](CO)[C@H](O)[C@H]1O` [STREPTOMYCIN], for which the zone of inhibition at 1000 µg/mL in test [1] was 19 mm; in test [5] it was 22 mm; in test [6], 19 mm. In addition, the zone of inhibition at 500 µg/mL in test [2] was 19 mm; in [3], 15 mm; in test [4] it was 17 mm.
